Data from ChEMBL document CHEMBL4602727, “Lead Optimization of Second-Generation Acridones as Broad-Spectrum Antimalarials” (J Med Chem, 2020).
Blank lines part the entries; values can stand above or below the compound they belong to.

Assays:
Type in all cases: ADME, organism-based
[1] = AUC (0 to last) in ICR mouse liver at 80 mg/kg, po administered as single dose; parameters: dose 80 mg/kg, time 0 - last, route oral
[2] = Ratio of AUC (0 to infinity) in ICR mouse liver to plasma at 80 mg/kg, po administered as single dose; conditions: liver and plasma, read-out: Ratio AUC
[3] = AUC (0 to infinity) in ICR mouse liver at 80 mg/kg, po administered as single dose; parameters: dose 80 mg/kg, route oral, time infinity
[4] = Apparent volume of distribution in ICR mouse plasma at 80 mg/kg, po administered as single dose; conditions: read-out: Vz/F
Procedure, shortened: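 Male ICR mice, 7 weeks old, 23–28 g, received a single intragastric 80 mg/kg dose in DD water (100 μL/20 g). […] Cmax and Tmax came from the concentration–time curves; t1/2 = ln2/kel; AUC by linear trapezoidal rule extrapolated to infinity; MRT = AUMC/AUC.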

AUC(0-t) [1]: 11500 ng·h/mL
Structure (SMILES): O=c1c2ccc(OCc3cccc(C(F)(F)F)c3)cc2[nH]c2cc(F)cc(F)c12

Kp [2]: 112
Structure (SMILES): O=c1c2ccc(Oc3ccc(OC(F)(F)F)cc3)cc2[nH]c2cc(Cl)cc(F)c12

AUC(0-inf) [3]: 19300 ng·h/mL
Structure (SMILES): O=c1c2ccc(OCc3cccc(OC(F)(F)F)c3)cc2[nH]c2cc(F)cc(F)c12

AUC(0-t) [1]: 20400 ng·h/mL
Structure (SMILES): O=c1c2ccc(OCc3ccc(OC(F)(F)F)cc3)cc2[nH]c2cc(F)cc(F)c12

Vd/F [4]: 290 L/kg
Structure (SMILES): O=c1c2cc(OCc3ccc(OC(F)(F)F)cc3)ccc2[nH]c2cc(F)cc(F)c12
